According to ChEMBL document CHEMBL3244104, “New inhibitors of platelet aggregation. 5'-Phosphate, 5'-phosphorothioate, and 5'-O-sulfamoyl derivatives of 2-substituted adenosine analogues” (J Med Chem, 1978):
Calls of active or inactive are those of the source. The rule behind the calls is not given here.

Assays:
[1] = tested on: Platelet; assay: Antiplatelet activity in sheep platelet rich plasma assessed as inhibition of serotonin-induced platelet aggregation pretreated for 1 min followed by serotonin addition by photometric analysis; type: functional, cell-free; settings: Ovis aries
Method in brief: (§1)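 Serotonin-induced aggregation in sheep PRP adjusted to 300 000-400 000 platelets/mm³, measured at 37 °C by Born photometry in stirred samples. Inhibitor given 1 min before serotonin, with serotonin final 1.6 μM. Agents dissolved in barbitone-buffered saline, pH 7.4.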

[2] = Antiplatelet activity in sheep platelet rich plasma assessed as inhibition of ADP-induced platelet aggregation pretreated for 2.5 mins followed by ADP addition by photometric analysis relative to adenosine; type: functional, Ovis aries
Method in brief: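 Sheep PRP (300 000-400 000 platelets/mm³), 37 °C, stirred, Born photometric read-out. Analogue incubated 2.5 min before ADP (final 0.67 μM). Four doses per analogue. Rate taken as initial slope of the aggregation curve. Potency from log dose vs. percent inhibition plots, expressed relative to adenosine run on each PRP batch. Means of at least four determinations.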

[3] = tested on: Platelet; assay: Antiplatelet activity in sheep platelet rich plasma assessed as inhibition of ADP-induced platelet aggregation pretreated for 2.5 mins followed by ADP addition by photometric analysis; type: functional, cell-free; settings: Ovis aries
Method in brief: (§2)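 Citrated sheep blood spun 24 min at 140g to give PRP, diluted with platelet-free plasma (1000g, 10 min) to 300 000-400 000 platelets/mm³. Aggregation read photometrically (Born method) at 37 °C in stirred PRP as light transmission or optical density change. Agents dissolved in saline buffered to pH 7.4 with sodium barbitone. ADP added to 0.67 μM.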

[4] = tested on: Platelet; assay: Antiplatelet activity in sheep platelet rich plasma assessed as inhibition of ADP-induced platelet aggregation at 3.75 uM pretreated for 1 min followed by ADP addition by photometric analysis; settings: Ovis aries
[5] = tested on: Rattus norvegicus; assay: Cardiotoxicity in anesthetized rat assessed as effect on heart rate up to 2.5 umol/kg, iv; type: toxicity, organism-based; settings: in vivo
[6] = tested on: Rattus norvegicus; assay: Toxicity in anesthetized rat assessed as hypotensive potency up to 2.5 umol/kg, iv relative to adenosine; type: organism-based; settings: in vivo
[7] = Stimulation of platelet aggregation in sheep platelet rich plasma at 100 uM pretreated for 1 min followed by ADP addition by photometric analysis; type: ADME, cell-free, Ovis aries; method in brief: as §2
[8] = tested on: Platelet; assay: Antiplatelet activity in sheep platelet rich plasma assessed as inhibition of serotonin-induced platelet aggregation at 100 uM pretreated for 1 min followed by serotonin addition by photometric analysis; type: functional, cell-free; settings: Ovis aries; method in brief: as §1
[9] = tested on: Platelet; assay: Antiplatelet activity in sheep platelet rich plasma assessed as inhibition of ADP-induced platelet aggregation up to 300 uM pretreated for 2.5 mins followed by ADP addition by photometric analysis; type: functional, cell-free; settings: Ovis aries; method in brief: as §2
[10] = tested on: Platelet; assay: Antiplatelet activity in sheep platelet rich plasma assessed as inhibition of ADP-induced platelet aggregation at 100 uM pretreated for 1 min followed by ADP addition by photometric analysis; type: functional, cell-free; settings: Ovis aries; method in brief: as §2
[11] = tested on: Platelet; assay: Antiplatelet activity in sheep platelet rich plasma assessed as inhibition of serotonin-induced platelet aggregation at 200 uM pretreated for 1 min followed by serotonin addition by photometric analysis; type: functional, cell-free; settings: Ovis aries; method in brief: as §1

SMILES	inhibition [1]	fold change (FC) [2]	inhibition [3]	further results
Nc1nc(Cl)nc2c1ncn2[C@@H]1O[C@H](COP(=O)(O)O)[C@@H](O)[C@H]1O	inactive	0.12	Dose-dependent effect	
CNc1nc(SC)nc2c1ncn2[C@@H]1O[C@H](COP(=O)(O)O)[C@@H](O)[C@H]1O	inactive	0.46	Dose-dependent effect	
CCSc1nc(N)c2ncn([C@@H]3O[C@H](COP(=O)(O)O)[C@@H](O)[C@H]3O)c2n1	inactive	5.2	Dose-dependent effect	inhibition [4]: Active; Activity [5]: Non-toxic; Activity [6]: < 1%
COc1nc(N)c2ncn([C@@H]3O[C@H](COP(=O)(O)O)[C@@H](O)[C@H]3O)c2n1	inactive	0.034	Dose-dependent effect	
CSc1nc(N)c2ncn([C@@H]3O[C@H](COP(=O)(O)O)[C@@H](O)[C@H]3O)c2n1	inactive	2.41	Dose-dependent effect	Activity [5]: Non-toxic; Activity [6]: < 1%
Nc1ncnc2c1ncn2[C@@H]1O[C@H](CO)[C@@H](O)[C@H]1O				inhibition [4]: Active
CNc1nc(Cl)nc2c1ncn2[C@@H]1O[C@H](COP(=O)(O)O)[C@@H](O)[C@H]1O	inactive	0.12	Dose-dependent effect	
CCOc1nc(N)c2ncn([C@@H]3O[C@H](COP(=O)(O)O)[C@@H](O)[C@H]3O)c2n1	inactive	0.103	Dose-dependent effect	
Nc1nc(Cl)nc2c1ncn2[C@@H]1O[C@H](COS(N)(=O)=O)[C@@H](O)[C@H]1O				Activity [7]: Toxic; inhibition [8]: Active; inhibition [9]: inactive
CCSc1nc(N)c2ncn([C@@H]3O[C@H](COP(O)(O)=S)[C@@H](O)[C@H]3O)c2n1.N.N	inactive	13.4		inhibition [4]: Active; Activity [5]: Non-toxic; Activity [6]: < 1%
CCNc1nc(N)c2ncn([C@@H]3O[C@H](COP(=O)(O)O)[C@@H](O)[C@H]3O)c2n1	inactive	0.027	Dose-dependent effect	
CSc1nc(N)c2ncn([C@@H]3O[C@H](COP(O)(O)=S)[C@@H](O)[C@H]3O)c2n1.N.N	inactive	4		Activity [5]: Non-toxic; Activity [6]: < 1%
N.N.Nc1nc(Cl)nc2c1ncn2[C@@H]1O[C@H](COP(O)(O)=S)[C@@H](O)[C@H]1O	inactive	0.44		
Nc1nc(C(F)(F)F)nc2c1ncn2[C@@H]1O[C@H](COP(=O)(O)O)[C@@H](O)[C@H]1O	inactive	0.22	Dose-dependent effect	
CNc1nc(N)c2ncn([C@@H]3O[C@H](COP(=O)(O)O)[C@@H](O)[C@H]3O)c2n1	inactive	0.027	Dose-dependent effect	
Nc1ncnc2c1ncn2[C@@H]1O[C@H](COP(=O)(O)O)[C@@H](O)[C@H]1O [ADENOSINE PHOSPHATE]	inactive	0.12	Dose-dependent effect	
Nc1ncnc2c1ncn2[C@@H]1O[C@H](COP(O)(O)=S)[C@@H](O)[C@H]1O	inactive	0.04		
CSc1nc(N)c2ncn([C@@H]3O[C@H](COS(N)(=O)=O)[C@@H](O)[C@H]3O)c2n1				inhibition [10]: Active; inhibition [11]: Active
Nc1ncnc2c1ncn2[C@@H]1O[C@H](COS(N)(=O)=O)[C@@H](O)[C@H]1O				Activity [7]: Toxic; inhibition [11]: Active; inhibition [9]: inactive
